MDM2 E3 inh: Mdm2 E3 ligase (human) inhibition | 210,000 compounds, 0.11% hits | AID 1230 | Q00987 | signal enhancement, % at 5 µM | cell-based MDM2 ubiquitination luciferase reporter, 2 h; 0 = plate control, 100 = twice control, blank-subtracted;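 active means signal enhancement of 30% or more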;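 further: luminescence tracks abundance of the self-degrading MDM2-luciferase fusion protein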
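test system = mammalian cells stably expressing self-ubiquitinating, self-degrading MDM2 E3–luciferase fusion | quantity = 2000 cells/well | incubation = cell settling 4 h, compound treatment 2 h, both 37 °C | signal = luminescence with SteadyLite reagent, 15 min at room temperature | evaluation = % enhancement relative to plate controls after blank subtraction | benchmarks = plate controls and plate blanks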
Mdm2-MdmX inh: inhibitors of human Mdm2/MdmX interaction. SaOS-2 split-luciferase Mdm2/MdmX complementation, luminescence. inhibition, % at 8 µM. 330,000 compounds, 3% hits. AID 485346;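 active means inhibition of at least 50% at 8 µM in the primary screen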
Dynein cargo inh: dynein cargo transport inhibition | 3617.4 mouse cells, GR-EGFP nuclear translocation imaging; test concentration mostly 20 µM; stimulated with dexamethasone, 1 µM; active compounds read low | z-score, hits read low | 220,000 compounds, 0.47% hits;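 active means plate z-score of nuclear minus cytoplasmic receptor signal below a set negative limit, without overly bright fluorescence or cell loss, cut at about -3.5 in these data, passing the limit was not always enough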;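 further: z-score of nuclear minus cytoplasmic ring GR-EGFP intensity difference per well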
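Buffer or medium: tetracycline-free induction medium containing charcoal-stripped FBS / Reagent: dexamethasone agonist, 1.0 µM final, for 30 min / Technique: automated 10x imaging of fixed Hoechst-stained cells / Times: induction 48 h, compound 1 h, agonist 30 min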
B2AR ag: human beta-2 adrenergic receptor agonism by FAP. P07550. Am2.2-beta2AR cells, FAP receptor internalization, flow cytometry. response, % (no concentration beside the values). 340,000 compounds, 0.43% hits. AID 504454;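 active means response above a set limit, near 3 SD of response in nonfluorescent compounds, cut at about 42% in these data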
Target sequence (P07550 whole entry, looked up): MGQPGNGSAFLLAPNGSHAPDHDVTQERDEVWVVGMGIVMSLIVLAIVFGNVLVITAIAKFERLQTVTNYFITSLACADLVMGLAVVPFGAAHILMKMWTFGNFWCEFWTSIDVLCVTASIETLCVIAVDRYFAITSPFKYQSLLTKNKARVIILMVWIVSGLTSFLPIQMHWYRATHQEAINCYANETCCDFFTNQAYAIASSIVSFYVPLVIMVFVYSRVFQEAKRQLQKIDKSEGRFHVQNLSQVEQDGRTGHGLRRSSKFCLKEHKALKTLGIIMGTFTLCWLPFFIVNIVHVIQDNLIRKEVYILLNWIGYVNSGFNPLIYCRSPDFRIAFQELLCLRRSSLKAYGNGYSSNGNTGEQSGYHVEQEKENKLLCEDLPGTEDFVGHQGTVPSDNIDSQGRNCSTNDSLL
UPR XBP1 act: activators of adaptive arm of unfolded protein response (XBP1); CHO-XBP1 luciferase reporter, IRE1-XBP1 UPR activation, luminescence; percent of tunicamycin response, DMSO as zero; activation, % at 20 µM; 330,000 compounds, 0.33% hits;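 active means versus positive control, 20 µM dose yields 30% or more activation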
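Test system: CHO-XBP1 luciferase reporter cells | Buffer or medium: Serum-containing F12 medium, 10% FBS | Schedule: 6 h compound exposure at 37 °C, 5% CO2 | Detection: Steady-Glo luciferase glow luminescence, 10 min after reagent addition | Read-out basis: Activation, % of tunicamycin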
UPR CHOP act: activators of apoptotic arm of unfolded protein response (CHOP); CHO-CHOP luciferase reporter, UPR activation, luminescence; percent of tunicamycin response over DMSO baseline; activation, % at 10 µM; 330,000 compounds, 0.34% hits; AID 449763;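 active means at 10 µM dose, activation of 40% or more, normalized to positive control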
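System: CHO CHOP reporter cells. Amount: 500 cells per well. Buffer or medium: F12 medium, 10% FBS. Compound dosing: one dose, 10 µM in 0.5% DMSO. Incubation: 6 h compound exposure at 37 °C after overnight seeding. Technique: Steady-Glo luciferase luminescence. Benchmarks: tunicamycin and DMSO controls.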
Mdm2-MdmX conf: human Mdm2/MdmX binding inhibition, confirmed; luminescent assay; 10,000 compounds, 55% hits; shares compounds with Mdm2-MdmX inh; inhibition, % at 8 µM; AID 489028; in the data active means inhibition above about 40%
FLuc counter: counter-screen for Mdm2/MdmX inhibitors: full-length luciferase. shares compounds with Mdm2-MdmX inh. SaOS-2 full-length luciferase counterscreen, luminescence. inhibition, % at 8 µM. 6,200 compounds, 77% hits;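 active means mean inhibition at 8 µM reaching about 37%, which flags the compound as non-specific, limit read from the data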;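 further: p53-null SaOS-2 cells with luciferase driven by a doxycycline-inducible promoter; compound on cells about two nights before reading with doxycycline added after day one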
A number is an active result; - = inactive; . = no result given. Most compounds without a hit are left out; they make up all but 3.7% or so of the library.

SMILES	MDM2 E3 inh	Mdm2-MdmX inh	Dynein cargo inh	B2AR ag	UPR XBP1 act	UPR CHOP act	Mdm2-MdmX conf	others
CC1CCN(C(=O)c2ccc(NC(=O)c3ccccc3)cc2)CC1	.	-	.	-	-	-	.
CCc1ccc(Oc2coc3cc(OCC(=O)Nc4cc(C)ccc4C)ccc3c2=O)cc1	-	52.2	-	-	-	-	-
Cc1cc(C)cc(S(=O)(=O)c2cn(C)c3cc(N4CCN(C)CC4)c(F)cc3c2=O)c1	.	96	.	-	-	-	-
Cc1ccc(C)c(-n2nnnc2Sc2nnnn2-c2ccccc2)c1	-	100	-	-	-	-	79	FLuc counter=52
CCn1c2ccccc2c2cc(NC(=O)CSc3nnc(-c4cccc(Cl)c4)o3)ccc21	-	52	-	-	-	-	-
Cc1ccc(-c2cc(C(=O)N3CCN(C(=O)c4ccco4)CC3)[nH]n2)c(C)c1	.	-	.	-	-	-	.
COc1ccc(Cl)cc1NC(=O)COC(=O)c1c(-c2ccccc2)noc1C	.	-	.	-	-	-	.
CCCC(=O)Nc1ccc2c(c1)c1ccccc1n2CC	-	-	-	-	-	-	.
Cc1ccc(S(=O)(=O)N2CCOCC2)cc1C(=O)OCCOc1cccc(Cl)c1	.	-	.	-	-	-	.
Cc1ccc2cc(CN(CC3CCCO3)C(=S)NCc3ccco3)c(=O)[nH]c2c1C (centres undefined)	-	83.1	-	-	-	-	57.7	FLuc counter=37.2
COCC(=O)Nc1cc(C)c2c(=O)oc3ccccc3c2n1	-	-	-	-	-	-	.
CCOC(=O)c1[nH]c(C)c(C(=O)Nc2ccccc2C)c1C	-	56	-	-	-	-	62	FLuc counter=49
COc1ccc(NC(=O)CN(C)C(=O)/C=C/c2ccc(OCc3ccccc3)cc2)cc1	.	52	.	-	-	-	-
CCOc1c(Br)cc(CNc2ccc3c(c2)OCCO3)cc1OC	-	71	-	-	-	-	58	FLuc counter=57
COc1ccc2cc(C(=O)/C=C/c3cc(OC)c(O)c(OC)c3)ccc2c1	.	-	.	-	-	-	.
CCC(C)NC(=O)CC(NS(=O)(=O)c1ccc(NC(C)=O)cc1)C(C)C (centres undefined)	-	-	-	-	-	-	.
CCn1c(=O)n(CC)c2cc(N3CCCC3)c(NC(=O)c3cc(Cl)ccc3OC)cc21	.	64	.	-	-	-	-
CCOc1cc(-c2c(C#N)c(N)nc3c2CCCC3)ccc1O	-	-	-	-	-	-	.
CN(C)c1nc(-c2ccccn2)nnc1-c1ccccc1	-	76	-	-	-	-	-
Cc1ccc(S(=O)(=O)N2CCN(c3ccccc3)CC2)cc1C(=O)NC1CCCCC1	.	-	.	-	-	-	.
COc1ccc(-c2nc3ccc(N4CCCC4)cc3c(=O)[nH]2)cc1OC	-	52	-	-	-	-	57	FLuc counter=56
Cc1sc2ncnc(NCc3ccccc3)c2c1C	-	67	-	-	-	-	-
CC(=O)[C@H]1[C@H]([C@H](O)[C@H](O)CO)O[C@](O)(C(=O)O)C[C@@H]1O	.	-	.	-	-	-	.
CCOc1ccc(C2/C(=C(/O)c3ccc(S(=O)(=O)N4CCCCC4)cc3)C(=O)C(=O)N2CCCOC)cc1OC (centres undefined)	.	-	.	-	-	-	.
Cc1ccc(NC(=S)NNc2ncc(C(F)(F)F)cc2Cl)c(C)c1	-	-	-	-	-	-	.
SMILES	MDM2 E3 inh	Mdm2-MdmX inh	Dynein cargo inh	B2AR ag	UPR XBP1 act	UPR CHOP act	Mdm2-MdmX conf	others
Cc1cccc(Nc2nc(N)c([N+](=O)[O-])c(NCc3ccccc3)n2)c1	-	51.6	-	-	-	-	-
O=C(/C=C/c1ccco1)Nc1ccc(Oc2ccc(Cl)cc2)cc1	-	55	-	-	-	-	60	FLuc counter=40
Cc1cccc(Oc2sc(C(=O)c3ccccc3)c(N)c2C#N)c1C	-	-	-	-	-	-	.
CCCc1c(C)[nH]c2ccc(C(=O)O)cc2c1=S	-	.	-	-	.	.	.
CC(C)C(=O)Nc1ccc(NC(=O)c2cccc3c(Br)cccc23)cc1	.	-	.	-	-	-	.
CCOc1cc(/C=N/NC(=O)Cn2nc([N+](=O)[O-])cc2C)cc(Br)c1OCc1ccccc1F	-	51	-	-	-	-	-
CCc1ccc(-c2nc(NC(=O)c3ccc(OCC(=O)Nc4ccc(F)cc4)c(OC)c3)sc2C)cc1	-	-	-	-	-	-	.
COc1ccc(C(=O)NCCc2ccccc2F)cc1OC1CCN(C(C)=O)CC1	.	-	.	-	-	-	.
CCOC(=O)c1c(NC(=O)CN2C(=O)NC3(CCCC3)C2=O)sc(C)c1CC	.	-	.	-	-	-	.
C=CCc1cccc(/C=N/NC(=O)CNc2ccccc2)c1O	-	56	-	-	-	-	55	FLuc counter=-
CC(=O)Nc1cccc(-c2cnc(N)c(C(=O)c3cccnc3)n2)c1	.	90.0	.	-	-	-	93.4	FLuc counter=54.5
CC(=O)c1cccc(NC(=O)NNC(=O)c2ccc(-c3ccccc3)cc2)c1	.	-	.	-	-	-	.
